Broadly, the IC50 is the concentration needed to halve the response being measured. As usually defined, the inhibition is the change of the read-out against control, counted positive when it falls.

The source of these data is ChEMBL document CHEMBL4017500 (J Med Chem, 2017).

SMILES strings stand for the structures. Active and inactive are the calls of the source. No cut-off for these calls is given here. Where only a bound is given, the exact number is not on record here.

Series [1] is described as follows: Inhibition of bacterial MBP-fused NDM1 expressed in Escherichia coli BL21(DE3) ausing fluorocillin as substrate preincubated for 20 mins followed by substrate addition measured at 1 sec time interval for 25 mins by fluorescence assay. Details: species or system Bacteria. The method in brief:
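NDM-1 pre-incubated 20 min with inhibitor (final 100 μM to 1 nM) in 50 mM HEPES pH 7.0 with 2 mM CHAPS. Reaction started with fluorocillin (final 87 nM, below KM), NDM-1 final 25 pM. Fluorescence read at λex/em 495/525 nm, 10 reads over ~25 min.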

The target in series [2] is 72 kDa type IV collagenase (Homo sapiens) (UniProt P08253). Nature of the series: Inhibition of human MMP2 (Tyr110 to Asp452 residues) expressed in yeast at 10 uM using Mca-Pro-LeuGly-Leu-Dpa-Ala-Arg-NH2.AcOH as substrate preincubated for 30 mins followed by substrate addition measured after 20 mins by fluorescence assay relative to control. In short, it runs like this: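 Human recombinant MMP-2 (1.16 U/well) or MMP-12 (0.007 U/well) in 50 mM HEPES, 10 mM CaCl2, 0.05% Brij-35, pH 7.5. Enzyme and inhibitor pre-incubated 30 min at 37 °C, then OmniMMP fluorogenic substrate (4 μM) added. Fluorescence rise followed 20 min at ex/em 320/400 nm. Activity relative to no-inhibitor wells, with 200 μM NSA as 0%. Run in triplicate.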

Series [3] addresses Carbonic anhydrase 2 (Homo sapiens) (UniProt P00918). Nature of the series: Inhibition of human carbonic anhydrase 2 at 10 uM using p-nitrophenyl acetate as substrate preincubated for 10 mins followed by substrate addition measured for 15 mins. The method in brief:
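hCAII (100 nM) in 50 mM HEPES pH 8.0 pre-incubated with inhibitor for 10 min at 30 °C. p-Nitrophenyl acetate (500 μM) then added and absorbance at 405 nm followed 15 min. Activity relative to no-inhibitor wells, with 50 μM benzene sulfonamide as 0%. Run in triplicate.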

Series [4] relates to Bacteria. Nature of the series: Binding affinity to bacterial CoCoNDM-1 expressed in Escherichia coli BL21(DE3) assessed as CoCoNDM-1-compound ternary complex formation at 1 equiv by 1H NMR spectroscopic method. The method in brief: (§1)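 Apo-NDM-1 concentrated to ~1 mM and loaded with 2 equiv CoCl2. Samples in 50 mM HEPES, 150 mM NaCl, 10% D2O, pH 6.8. Compounds from 50–100 mM DMSO stocks titrated in ~5 μL aliquots. 1H spectra recorded at 292 K, 300.16 MHz.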

In series [5] the test system is Bacteria. Nature of the series: Binding affinity to bacterial CoCoNDM-1 expressed in Escherichia coli BL21(DE3) assessed as metal stripping at 2 equiv by 1H NMR spectroscopic method. The method in brief: as §1
Series [6] can be described thus: Fluorescence quenching activity assessed as reduction in tryptophan fluorescence up to 32 uM after 30 mins by luminescence spectrometric method. Set-up: scale not given: the % may be the effect or the level left. The method in brief: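 NDM-1 (2 μM final) in 50 mM HEPES pH 7.5 with compound at 4–32 μM for 30 min. Excitation 280 nm, emission scanned 300–400 nm, intensity taken at 348 nm. Scaled with buffer as 0% and inhibitor-free enzyme as 100%. Free L-tryptophan (2 μM) run as control.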

Series [7] has as its target Metallo-beta-lactamase type 2 (Klebsiella pneumoniae) (UniProt C7C422). Nature of the series: Inhibition of NDM1 in Klebsiella pneumoniae isolate Pd1.55 assessed as potentiation of imipenem-induced antibacterial activity by measuring imipenem MIC at 100 mg/L after 18 to 20 hrs by broth microdilution assay (reference value: 8 mg/L).
Series [8] has as its system Escherichia coli. Nature of the series: Effect on growth of Escherichia coli isolate Ch8.68 at 100 mg/L after 18 to 20 hrs by broth microdilution assay. In short, it runs like this:
(§2)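 Mueller-Hinton broth microdilution per CLSI, triplicate. blaNDM-1 clinical isolates grown from OD600 0.1 to 0.224 (~1–2 × 10^8 CFU/mL), diluted 3 μL into 4997 μL MH, and 100 μL added to 100 μL of compound (100 mg/L) alone. Incubated 37 °C for 18–20 h, then scored for growth.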
On the technique in general: In broth dilution the organism is exposed to a series of concentrations in liquid medium.

Series [9] relates to Escherichia coli. Nature of the series: Effect on growth of Escherichia coli isolate Ah8.71 at 100 mg/L after 18 to 20 hrs by broth microdilution assay. In short, it runs like this:
as §2

In series [10] the test system is Klebsiella pneumoniae. Nature of the series: Effect on growth of Klebsiella pneumoniae isolate Pd1.50 at 100 mg/L after 18 to 20 hrs by broth microdilution assay. The method in brief: as §2
Series [11] relates to Klebsiella pneumoniae. Nature of the series: Effect on growth of Klebsiella pneumoniae isolate Pd1.55 at 100 mg/L after 18 to 20 hrs by broth microdilution assay. The method in brief:
as §2

For another series, the system named is HEK293. Nature of the series: Cytotoxicity against HEK293 cells assessed as change in morphology up to 400 uM after 4 to 24 hrs by microscopic assay. To be noted: human. The format is cell-based. The method in brief:
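HEK293 cells treated as in the viability assay (4 or 24 h, DMSO vehicle control). Imaged by epifluorescence microscopy at 20X magnification to assess growth and morphology.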

Sequence of Metallo-beta-lactamase type 2 (Klebsiella pneumoniae) (C7C422 whole entry): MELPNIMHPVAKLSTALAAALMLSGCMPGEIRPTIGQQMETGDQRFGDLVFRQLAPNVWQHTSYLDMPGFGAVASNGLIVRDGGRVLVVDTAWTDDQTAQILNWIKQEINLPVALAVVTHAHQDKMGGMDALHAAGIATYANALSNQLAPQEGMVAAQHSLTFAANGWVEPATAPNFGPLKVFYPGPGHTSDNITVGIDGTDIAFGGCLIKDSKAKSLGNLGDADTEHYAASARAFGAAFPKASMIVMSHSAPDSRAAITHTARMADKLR
Sequence of 72 kDa type IV collagenase (Homo sapiens) (P08253 110-660 limits assumed): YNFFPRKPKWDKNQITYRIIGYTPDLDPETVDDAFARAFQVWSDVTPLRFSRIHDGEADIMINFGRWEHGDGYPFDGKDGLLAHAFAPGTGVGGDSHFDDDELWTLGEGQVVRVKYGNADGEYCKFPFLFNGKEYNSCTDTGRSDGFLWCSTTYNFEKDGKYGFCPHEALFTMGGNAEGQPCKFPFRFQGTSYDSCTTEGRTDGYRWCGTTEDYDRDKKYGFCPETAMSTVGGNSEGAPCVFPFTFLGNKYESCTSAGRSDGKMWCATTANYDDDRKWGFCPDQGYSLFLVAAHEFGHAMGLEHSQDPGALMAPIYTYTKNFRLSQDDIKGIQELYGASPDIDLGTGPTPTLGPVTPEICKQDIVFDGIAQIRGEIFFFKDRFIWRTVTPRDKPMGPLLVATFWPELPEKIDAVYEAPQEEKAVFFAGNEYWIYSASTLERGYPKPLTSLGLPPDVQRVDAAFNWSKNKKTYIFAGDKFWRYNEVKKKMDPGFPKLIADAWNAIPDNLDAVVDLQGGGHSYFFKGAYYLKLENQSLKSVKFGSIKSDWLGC

In [1], `Nc1cccc(-c2cc(C(=O)O)nc(C(=O)O)c2)c1` displayed an IC50 of 80 nM. In [2], this compound returned an inhibition of less than 6%. In addition, the inhibition entry in series [3] is “inactive”. The result in the series on Bacteria [4] and in the series with Bacteria [5] was Active. Also, the Activity in series [6] is 50%; in the series on Escherichia coli [8], “Non-Toxic”; with Escherichia coli [9], “Non-Toxic”; in the series on Klebsiella pneumoniae [10], “Non-Toxic”; with Klebsiella pneumoniae [11] it was “Non-Toxic”; in the series on HEK293, “Non-Toxic”. Further, in series [7], the MIC is 0.5 µg/mL.
